Measurements taken from ChEMBL document CHEMBL1129647, “Targeting delavirdine/atevirdine resistant HIV-1: identification of (alkylamino)piperidine-containing bis(heteroaryl)piperazines as broad spectrum HIV-1 reverse transcriptase inhibitors” (J Med Chem, 1996).

Assays:
[1] = Bioavailability at an iv dose of 15 mg/Kg and po dose of 30.2 mg/Kg; type: ADME, organism-based; conditions: rat, in vivo, read-out: Bioavailabiility
Method in brief: (§1)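 Male Sprague-Dawley rats, fasted, dosed iv and po in a crossover design with a 1 week washout between treatments (N = 3). Compound was given as a solution in propylene glycol/water (80/20, v/v) acidified with a molar excess of methanesulfonic acid. Values are the iv clearance and the absolute oral bioavailability.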

[2] = Clearance at an iv dose of 15 mg/Kg and po dose of 30.2 mg/Kg; type: ADME, organism-based; conditions: rat, in vivo; method in brief: as §1
[3] = tested on: Human immunodeficiency virus 1; assay: Concentration required to inhibit P24 production by 90% against L-697661 of HIV-1 IIIB (Y181C); type: functional
[4] = molecular target: T1, Human immunodeficiency virus type 1 reverse transcriptase (Human immunodeficiency virus 1, UniProt Q72547)
[5] = molecular target: T2, Human immunodeficiency virus type 1 reverse transcriptase (Human immunodeficiency virus 1, UniProt Q72547, Y181C)
[6] = Bioavailability at an iv dose of 16 mg/Kg and po dose of 35 mg/Kg; type: ADME, organism-based; conditions: rat, in vivo, read-out: Bioavailabiility; method in brief: as §1
[7] = Clearance at an iv dose of 16 mg/Kg and po dose of 35 mg/Kg; type: ADME, organism-based; conditions: rat, in vivo; method in brief: as §1
[8] = Clearance at an iv dose of 15 mg/Kg and po dose of 120 mg/Kg; type: ADME, organism-based; conditions: in vivo; method in brief: as §1
[9] = tested on: Human immunodeficiency virus 1; assay: In vitro inhibition of recombinant HIV-1 IIIB mutant P236L; type: functional, organism-based
[10] = molecular target: T1, Human immunodeficiency virus type 1 reverse transcriptase; assay: Compound was tested for inhibition of HIV-1 181C cell line using poly(rA)300:oligo(dT)10 as substrate
Method in brief: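 Kinetic inhibition study on homodimeric recombinant HIV-1 RTs (WT, P236L, Y181C), varying dTTP or poly(rA):(dT)10 template:primer. Base assay: 28 °C, 10 min, pH 8.3 Tris-HCl, 10 mM MgCl2, 60 mM NaCl, 2 mM DTT, 0.05% NP-40, [3H]TTP incorporation. TCA-precipitated product collected on glass fibre filters and counted. Ki values derived.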

[11] = tested on: Human immunodeficiency virus 1; assay: In vitro inhibition of recombinant HIV-1 IIIB mutant WT; type: functional, organism-based
[12] = Clearance at an iv dose of 15 mg/Kg and po dose of 240 mg/Kg; type: ADME, organism-based; conditions: in vivo; method in brief: as §1
[13] = tested on: Human immunodeficiency virus 1; assay: Concentration required to inhibit P24 production by 90% against U-90,152 of HIV-1 MF (P236L); type: functional
[14] = tested on: Human immunodeficiency virus 1; assay: In vitro inhibition of recombinant HIV-1 IIIB mutant Y181C; type: functional, organism-based
[15] = molecular target: T1, Human immunodeficiency virus type 1 reverse transcriptase; assay: Compound was tested for inhibition of HIV-1 WT reverse transcriptase using dTTP as substrate
[16] = Bioavailability (dose 15 mg/kg i.v. and 30 mg/kg p.o.); type: ADME, organism-based; conditions: eutheria, in vivo, po; method in brief: as §1
[17] = molecular target: T2, Human immunodeficiency virus type 1 reverse transcriptase; assay: Compound was tested for inhibition of HIV-1 Y181C reverse transcriptase using dTTP as substrate
[18] = molecular target: T3, Human immunodeficiency virus type 1 reverse transcriptase (Human immunodeficiency virus 1, UniProt Q72547, P236L); assay: Compound was tested for inhibition of HIV-1 P236L reverse transcriptase using poly(rA)300:oligo(dT)10 as substrate
[19] = molecular target: T1, Human immunodeficiency virus type 1 reverse transcriptase; assay: Compound was tested for inhibition of HIV-1 WT reverse transcriptase using poly(rA)300:oligo(dT)10 as substrate
[20] = Bioavailability at an iv dose of 15 mg/Kg and po dose of 120 mg/Kg; type: ADME, organism-based; conditions: in vivo, read-out: Bioavailabiility; method in brief: as §1
[21] = Bioavailability at an iv dose of 15 mg/Kg and po dose of 60 mg/Kg; type: ADME, organism-based; conditions: in vivo, read-out: Bioavailabiility; method in brief: as §1
[22] = Clearance at an iv dose of 15 mg/Kg and po dose of 30 mg/Kg; type: ADME, organism-based; conditions: in vivo; method in brief: as §1
[23] = molecular target: T3, Human immunodeficiency virus type 1 reverse transcriptase; assay: Compound was tested for inhibition of HIV-1 P236L reverse transcriptase using dTTP as substrate
[24] = Clearance at an iv dose of 15 mg/Kg and po dose of 60 mg/Kg; type: ADME, organism-based; conditions: in vivo; method in brief: as §1
[25] = tested on: Human immunodeficiency virus 1; assay: Concentration required to inhibit P24 production by 90% against U-90,152 of HIV-1 IIIB (L100I, M230L); type: functional
[26] = Clearance at an iv dose of 15.7 mg/Kg and po dose of 31.4 mg/Kg; type: ADME, organism-based; conditions: rat, in vivo; method in brief: as §1
[27] = Bioavailability at an iv dose of 15.7 mg/Kg and po dose of 31.4 mg/Kg; type: ADME, organism-based; conditions: rat, in vivo, read-out: Bioavailabiility; method in brief: as §1
[28] = molecular target: T3, Human immunodeficiency virus type 1 reverse transcriptase
[29] = Clearance at an iv dose of 12 mg/Kg and po dose of 23 mg/Kg; type: ADME, organism-based; conditions: rat, in vivo; method in brief: as §1
[30] = Bioavailability at an iv dose of 12 mg/Kg and po dose of 23 mg/Kg; type: ADME, organism-based; conditions: rat, in vivo, read-out: Bioavailabiility; method in brief: as §1
[31] = Bioavailability at an iv dose of 14 mg/Kg and po dose of 15 mg/Kg; type: ADME, organism-based; conditions: rat, in vivo, read-out: Bioavailabiility; method in brief: as §1
[32] = Clearance at an iv dose of 14 mg/Kg and po dose of 15 mg/Kg; type: ADME, organism-based; conditions: rat, in vivo; method in brief: as §1
Rattus norvegicus = assay: Bioavailability at an iv dose of 14 mg/Kg and po dose of 28 mg/Kg; type: ADME, organism-based; conditions: in vivo; method in brief: as §1

Compound: CC(C)Nc1cccnc1N(C)C1CCN(C(=O)c2cc3cc(NS(C)(=O)=O)ccc3[nH]2)CC1
- bioavailability [1]: 4.3%
- clearance [2]: 44 mL/min/kg
- IC90 [3]: 1000 nM

Compound: CNC(=O)Nc1ccc2[nH]c(C(=O)N3CCC(N(C)c4ncccc4NC(C)C)CC3)cc2c1
- IC50 [4]: 180 nM
- IC50 [5]: 1600 nM
- bioavailability [6]: 12.3%
- clearance [7]: 42 mL/min/kg

Compound: CCN(c1ncccc1NC(C)(C)C)C1CCN(C(=O)c2cc3cc(NS(C)(=O)=O)ccc3[nH]2)CC1
- clearance [8]: 50 mL/min/kg
- IC50 [9]: 460 nM
- Ki [10]: 3090 nM
- IC50 [11]: 320 nM
- clearance [12]: 50 mL/min/kg
- IC90 [13]: 190 nM
- IC50 [14]: 660 nM
- Ki [15]: 1030 nM
- bioavailability [16]: 14%
- Ki [17]: 1920 nM
- Ki [18]: 1600 nM
- Ki [19]: 1380 nM
- bioavailability [20]: 124%
- bioavailability [21]: 42%
- clearance [22]: 50 mL/min/kg
- Ki [23]: 1110 nM
- IC90 [3]: 30 nM
- clearance [24]: 50 mL/min/kg
- IC90 [25]: 80 nM

Compound: CC(C)Nc1cccnc1N(C1CC1)C1CCN(C(=O)c2cc3cc(NS(C)(=O)=O)ccc3[nH]2)CC1
- IC50 [4]: 230 nM
- IC50 [5]: 940 nM
- clearance [26]: 22.6 mL/min/kg
- bioavailability [27]: 1.6%
- IC50 [28]: 700 nM

Compound: CCNc1cccnc1N1CCN(C(=O)c2cc3cc(OC)ccc3[nH]2)CC1.CS(=O)(=O)O [ATEVIRDINE SULPHATE]
- clearance [29]: 13 mL/min/kg
- bioavailability [30]: 75%

Compound: CC(C)Nc1cccnc1N1CCN(C(=O)c2cc3cc(NS(C)(=O)=O)ccc3[nH]2)CC1.CS(=O)(=O)O [DELAVIRDINE MESYLATE]
- bioavailability [31]: 64%
- clearance [32]: 13.6 mL/min/kg
- Bioavailabiility (Rattus norvegicus): 169%
